Source: ChEMBL document CHEMBL4706504, “Hit-to-lead optimization of a latency-associated nuclear antigen inhibitor against Kaposi's sarcoma-associated herpesvirus infections” (Eur J Med Chem, 2020)
Calls of active or inactive are those of the source. No cut-off for these calls is given here.

System: Human gammaherpesvirus 8
Assay: Inhibition of Kaposi's sarcoma herpesvirus C-terminal His-tagged oligomerization deficient LANA DBD (1008 to 1146 residues) K1055E/K1138S/K1140D/K1141D/R1039Q/R1040Q/A1121E/K1109A/D1110A mutant expressed in Escherichia coli BL21(DE3) assessed as inhibition of LANA interaction with 5'-Dy682-labeled …
Settings: dose 250.0 µM, time 90.0 min

| SMILES | inhibition |
| --- | --- |
| O=C(O)c1ccc(-c2cn(-c3cncc(-c4ccccc4)c3Cl)nn2)cc1 | inactive |
| Cc1cc(-c2cccc(CO)c2)ncc1-n1cc(-c2ccc(C(=O)O)cc2)nn1 | inactive |
| O=C(O)c1ccc(-c2cn(-c3cnccc3-c3ccccc3)nn2)cc1 | inactive |

System: Human gammaherpesvirus 8
Assay: (§1) Inhibition of Kaposi's sarcoma herpesvirus C-terminal His-tagged oligomerization deficient LANA DBD (1008 to 1146 residues) K1055E/K1138S/K1140D/K1141D/R1039Q/R1040Q/A1121E/K1109A/D1110A mutant expressed in Escherichia coli BL21(DE3) assessed as inhibition of LANA interaction with 5'-Dy682-labeled viral DNA LBS1 probe at 500 uM preincubated with LANA-DBD for 60 mins followed by addition of DNA probe and measured after 30 mins by Electrophoretic mobility shift assay
Settings: time 90.0 min

| SMILES | inhibition |
| --- | --- |
| O=C(O)c1ccc(-c2cn(-c3cncc(-c4cccc(O)c4)c3)nn2)cc1 | 20% |
| O=C(O)c1ccc(-c2cn(-c3cncc(-c4ccccc4)c3Cl)nn2)cc1 | 100% |
| O=C(O)c1ccc(-c2cn(-c3ccc(O)nc3)nn2)cc1 | 75% |
| Cc1cncc(-n2cc(-c3ccc(C(=O)O)cc3)nn2)c1 | 78% |
| O=C(O)c1ccc(-c2cn(-c3cncc4ccccc34)nn2)cc1 | 96% |
| COc1ccc(-n2cc(-c3ccc(C(=O)O)cc3)nn2)cn1 | 11% |
| Cc1cc(Oc2ccccc2F)ncc1-n1cc(-c2ccc(C(=O)O)cc2)nn1 | inactive |
| O=C(O)c1ccc(-c2cn(-c3cncc4ccc(Cl)cc34)nn2)cc1 | 100% |
| COc1cccc(-c2cncc(-n3cc(-c4ccc(C(=O)O)cc4)nn3)c2)c1 | inactive |
| O=C(O)c1ccc(-c2cn(-c3cccnc3)nn2)cc1 | 82% |
| O=C(O)c1ccc(-c2cn(-c3ccc(Nc4ccccc4)nc3)nn2)cc1 | 29% |
| O=C(O)c1ccc(-c2cn(-c3cnc4ccccc4c3)nn2)cc1 | 61% |
| Cc1cc(-c2cccc(CO)c2)ncc1-n1cc(-c2ccc(C(=O)O)cc2)nn1 | 100% |
| Cc1cc(Oc2ccccc2)ncc1-n1cc(-c2ccc(C(=O)O)cc2)nn1 | inactive |
| Cc1cc(Oc2cccc(F)c2)ncc1-n1cc(-c2ccc(C(=O)O)cc2)nn1 | inactive |
| Cc1cc(-c2ccccc2)ncc1-n1cc(-c2ccc(C(=O)O)cc2)nn1 | 36% |
| O=C(O)c1ccc(-c2cn(-c3cncc(-c4ccoc4)c3)nn2)cc1 | 34% |
| Cc1ccc2cncc(-n3cc(-c4ccc(C(=O)O)cc4)nn3)c2c1 | 100% |
| O=C(O)c1ccc(-c2cn(-c3cnccc3Cl)nn2)cc1 | 94% |
| N#Cc1ccc(-n2cc(-c3ccc(C(=O)O)cc3)nn2)cn1 | inactive |
| Cc1ccncc1-n1cc(-c2ccc(C(=O)O)cc2)nn1 | 39% |
| O=C(O)c1ccc(-c2cn(-c3ccc(Oc4cccnc4)cc3)nn2)cc1 | 100% |
| O=C(O)c1ccc(-c2cn(-c3cnccc3-c3ccccc3)nn2)cc1 | 100% |
| Cc1cc(Oc2ccc(F)cc2)ncc1-n1cc(-c2ccc(C(=O)O)cc2)nn1 | inactive |
| Cc1cc(Sc2ccccc2)ncc1-n1cc(-c2ccc(C(=O)O)cc2)nn1 | inactive |
| Cc1cc(-c2ccc(Cl)cc2)ncc1-n1cc(-c2ccc(C(=O)O)cc2)nn1 | 30% |

System: not listed separately
Assay: as §1, with “probe” for “probe at 500 uM”
Set-up: species or system Human gammaherpesvirus 8
Settings: not given

| SMILES | IC50 |
| --- | --- |
| O=C(O)c1ccc(-c2cn(-c3cncc4ccc(Cl)cc34)nn2)cc1 | 93 µM |
| O=C(O)c1ccc(-c2cn(-c3cccnc3)nn2)cc1 | 426 µM |
| Cc1ccc2cncc(-n3cc(-c4ccc(C(=O)O)cc4)nn3)c2c1 | 53 µM |
| O=C(O)c1ccc(-c2cn(-c3ccc(Oc4cccnc4)cc3)nn2)cc1 | 64 µM |

System: not listed separately
Assay: as §1, with “fluorescently-labelled” for “5'-Dy682-labeled”, “LBS2” for “LBS1”, “probe” for “probe at 500 uM”, “90” for “30”, “flourescence polarization” for “Electrophoretic mobility shift”
Set-up: species or system Human gammaherpesvirus 8
Settings: not given
How it was run: (§2)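 FP competition of DNA binding, using the oligomerization-deficient LANA DBD mutant (aa 1008-1146, nine point mutations). Probes were LBS1, LBS2 or LBS3. Values are IC50 from the average of duplicates ± standard deviation.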

| SMILES | IC50 |
| --- | --- |
| O=C(O)c1ccc(-c2cn(-c3cncc(-c4cccc(O)c4)c3)nn2)cc1 | 153 µM |
| O=C(O)c1ccc(-c2cn(-c3cncc(-c4ccccc4)c3Cl)nn2)cc1 | 38 µM |
| O=C(O)c1ccc(-c2cn(-c3ccc(O)nc3)nn2)cc1 | 214 µM |
| Cc1cncc(-n2cc(-c3ccc(C(=O)O)cc3)nn2)c1 | 45 µM |
| O=C(O)c1ccc(-c2cn(-c3cncc4ccccc34)nn2)cc1 | 33 µM |
| COc1ccc(-n2cc(-c3ccc(C(=O)O)cc3)nn2)cn1 | 218 µM |
| Cc1cc(Oc2ccccc2F)ncc1-n1cc(-c2ccc(C(=O)O)cc2)nn1 | 64 µM |
| O=C(O)c1ccc(-c2cn(-c3cncc4ccc(Cl)cc34)nn2)cc1 | 17 µM |
| COc1cccc(-c2cncc(-n3cc(-c4ccc(C(=O)O)cc4)nn3)c2)c1 | 110 µM |
| O=C(O)c1ccc(-c2cn(-c3cccnc3)nn2)cc1 | 17 µM |
| O=C(O)c1ccc(-c2cn(-c3ccc(Nc4ccccc4)nc3)nn2)cc1 | 110 µM |
| O=C(O)c1ccc(-c2cn(-c3cnc4ccccc4c3)nn2)cc1 | 70 µM |
| Cc1cc(-c2cccc(CO)c2)ncc1-n1cc(-c2ccc(C(=O)O)cc2)nn1 | 25 µM |
| Cc1cc(Oc2ccccc2)ncc1-n1cc(-c2ccc(C(=O)O)cc2)nn1 | 198 µM |
| Cc1cc(Oc2cccc(F)c2)ncc1-n1cc(-c2ccc(C(=O)O)cc2)nn1 | 122 µM |
| Cc1cc(-c2ccccc2)ncc1-n1cc(-c2ccc(C(=O)O)cc2)nn1 | 36 µM |
| O=C(O)c1ccc(-c2cn(-c3cncc(-c4ccoc4)c3)nn2)cc1 | 19 µM |
| Cc1ccc2cncc(-n3cc(-c4ccc(C(=O)O)cc4)nn3)c2c1 | 8 µM |
| O=C(O)c1ccc(-c2cn(-c3cnccc3Cl)nn2)cc1 | 29 µM |
| N#Cc1ccc(-n2cc(-c3ccc(C(=O)O)cc3)nn2)cn1 | 52 µM |
| Cc1ccncc1-n1cc(-c2ccc(C(=O)O)cc2)nn1 | 86 µM |
| O=C(O)c1ccc(-c2cn(-c3ccc(Oc4cccnc4)cc3)nn2)cc1 | 19 µM |
| O=C(O)c1ccc(-c2cn(-c3cnccc3-c3ccccc3)nn2)cc1 | 18 µM |
| Cc1cc(Oc2ccc(F)cc2)ncc1-n1cc(-c2ccc(C(=O)O)cc2)nn1 | 134 µM |
| Cc1cc(Sc2ccccc2)ncc1-n1cc(-c2ccc(C(=O)O)cc2)nn1 | 175 µM |
| Cc1cc(-c2ccc(Cl)cc2)ncc1-n1cc(-c2ccc(C(=O)O)cc2)nn1 | 58 µM |

System: Human gammaherpesvirus 8
Assay: (§3) Inhibition of Kaposi's sarcoma herpesvirus wild type LANA CTD (934 to 1162 residues) expressed in Escherichia coli BL21 (DE3) assessed as inhibition of LANA interaction with 5'-Dy682-labeled viral DNA LBS1 probe at 250 uM preincubated with LANA CTD for 60 mins followed by addition of DNA probe and measured after 30 mins by Electrophoretic mobility shift assay
Settings: time 90.0 min

| SMILES | inhibition |
| --- | --- |
| O=C(O)c1ccc(-c2cn(-c3cncc(-c4ccccc4)c3Cl)nn2)cc1 | inactive |
| O=C(O)c1ccc(-c2cn(-c3cncc4ccc(Cl)cc34)nn2)cc1 | inactive |
| O=C(O)c1ccc(-c2cn(-c3cccnc3)nn2)cc1 | inactive |
| Cc1cc(-c2cccc(CO)c2)ncc1-n1cc(-c2ccc(C(=O)O)cc2)nn1 | inactive |
| Cc1ccc2cncc(-n3cc(-c4ccc(C(=O)O)cc4)nn3)c2c1 | Active |
| O=C(O)c1ccc(-c2cn(-c3ccc(Oc4cccnc4)cc3)nn2)cc1 | inactive |
| O=C(O)c1ccc(-c2cn(-c3cnccc3-c3ccccc3)nn2)cc1 | inactive |

System: Human gammaherpesvirus 8
Assay: as §1, with “LBS1+2” for “LBS1”, “62.5” for “500”
Settings: time 90.0 min
How it was run: (§4)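 EMSA with the LANA DBD mutant as a dose-dependent test against higher-order complexes. Combined probes were LBS1+2 and LBS2+1+3. Inhibition was judged from loss of the LANA-DNA complex band.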

| SMILES | inhibition |
| --- | --- |
| Cc1ccc2cncc(-n3cc(-c4ccc(C(=O)O)cc4)nn3)c2c1 | Active |

System: Human gammaherpesvirus 8
Assay: Binding affinity to Kaposi's sarcoma herpesvirus C-terminal His-tagged oligomerization deficient LANA DBD (1008 to 1146 residues) K1055E/K1138S/K1140D/K1141D/R1039Q/R1040Q/A1121E/K1109A/D1110A mutant expressed in Escherichia coli BL21(DE3) at 500 uM by STD-NMR analysis
Settings: not given

| SMILES | Activity |
| --- | --- |
| Cc1ccc2cncc(-n3cc(-c4ccc(C(=O)O)cc4)nn3)c2c1 | Active |

System: not listed separately
Assay: as §1, with “fluorescently-labelled” for “5'-Dy682-labeled”, “probe” for “probe at 500 uM”, “90” for “30”, “flourescence polarization” for “Electrophoretic mobility shift”
Set-up: species or system Human gammaherpesvirus 8
Settings: not given
How it was run: as §2

| SMILES | IC50 |
| --- | --- |
| O=C(O)c1ccc(-c2cn(-c3cncc(-c4ccccc4)c3Cl)nn2)cc1 | 55 µM |
| O=C(O)c1ccc(-c2cn(-c3cncc4ccc(Cl)cc34)nn2)cc1 | 14 µM |
| O=C(O)c1ccc(-c2cn(-c3cccnc3)nn2)cc1 | 20 µM |
| Cc1cc(-c2cccc(CO)c2)ncc1-n1cc(-c2ccc(C(=O)O)cc2)nn1 | 64 µM |
| Cc1ccc2cncc(-n3cc(-c4ccc(C(=O)O)cc4)nn3)c2c1 | 9 µM |
| O=C(O)c1ccc(-c2cn(-c3ccc(Oc4cccnc4)cc3)nn2)cc1 | 15 µM |
| O=C(O)c1ccc(-c2cn(-c3cnccc3-c3ccccc3)nn2)cc1 | 52 µM |

System: Human gammaherpesvirus 8
Assay: as §1, with “LBS1+2+3” for “LBS1”, “125” for “500”
Settings: time 90.0 min
How it was run: as §4

| SMILES | inhibition |
| --- | --- |
| Cc1ccc2cncc(-n3cc(-c4ccc(C(=O)O)cc4)nn3)c2c1 | Active |

System: not listed separately
Assay: as §3, with “probe” for “probe at 250 uM”
Set-up: species or system Human gammaherpesvirus 8
Settings: not given
How it was run: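 GST-tagged KSHV LANA CTD (aa934-1162), wild type and unmutated, binding an LBS1 probe in EMSA. Compounds were first screened at a single fixed final concentration, then run in a dose-response EMSA. LANA-DNA complex (upper) band intensities were normalized to 0-100% inhibition. IC50 came from a four-parameter dose-response fit.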

| SMILES | IC50 |
| --- | --- |
| O=C(O)c1ccc(-c2cn(-c3cccnc3)nn2)cc1 | 435 µM |
| Cc1ccc2cncc(-n3cc(-c4ccc(C(=O)O)cc4)nn3)c2c1 | 60 µM |

System: not listed separately
Assay: as §1, with “fluorescently-labelled” for “5'-Dy682-labeled”, “LBS3” for “LBS1”, “probe” for “probe at 500 uM”, “90” for “30”, “flourescence polarization” for “Electrophoretic mobility shift”
Set-up: species or system Human gammaherpesvirus 8
Settings: not given
How it was run: as §2

| SMILES | IC50 |
| --- | --- |
| O=C(O)c1ccc(-c2cn(-c3cncc(-c4ccccc4)c3Cl)nn2)cc1 | 45 µM |
| O=C(O)c1ccc(-c2cn(-c3cncc4ccc(Cl)cc34)nn2)cc1 | 15 µM |
| O=C(O)c1ccc(-c2cn(-c3cccnc3)nn2)cc1 | 19 µM |
| Cc1cc(-c2cccc(CO)c2)ncc1-n1cc(-c2ccc(C(=O)O)cc2)nn1 | 63 µM |
| Cc1ccc2cncc(-n3cc(-c4ccc(C(=O)O)cc4)nn3)c2c1 | 8 µM |
| O=C(O)c1ccc(-c2cn(-c3ccc(Oc4cccnc4)cc3)nn2)cc1 | 25 µM |
| O=C(O)c1ccc(-c2cn(-c3cnccc3-c3ccccc3)nn2)cc1 | 42 µM |
